# Experiments:
# Type in all cases: functional
# Fonsecaea compacta = test: Antifungal activity against Fonsecaea compacta after 7 days by micro-broth dilution method; settings: 168 h
# Summary of the method: (§1)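 Clinical isolates supplied by a hospital were tested by NCCLS broth microdilution. Compounds were dissolved in DMSO, serially diluted in growth medium, inoculated and incubated at 35 C. Growth was read at 7 days for filamentous fungi. MIC80 was taken as the first well with about 80% less growth than the drug-free well.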
# Candida albicans = test: Antifungal activity against Candida albicans ATCC Y0109 after 24 hrs by micro-broth dilution method
# Summary of the method: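 An ATCC standard quality-control strain was included in each run of an NCCLS micro-broth dilution assay. Compounds were dissolved in DMSO, serially diluted in growth medium and incubated at 35 C. Reading was at 24 h, and MIC80 was the first well showing roughly 80% growth reduction versus the drug-free control.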
# Candida tropicalis = test: Antifungal activity against Candida tropicalis after 7 days by micro-broth dilution method; settings: 168 h
# Summary of the method: (§2)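 Micro-broth dilution followed NCCLS methods, using an ATCC standard quality-control strain for C. parapsilosis and a clinical isolate for C. tropicalis. Compounds were dissolved in DMSO, serially diluted in growth medium and incubated at 35 C. MIC80 was the first well with about 80% growth reduction compared with the drug-free well.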
# Microsporum = test: Antifungal activity against Microsporum gypseum after 7 days by micro-broth dilution method; settings: 168 h; summary of the method: as §1
# Cryptococcus neoformans = test: Antifungal activity against Cryptococcus neoformans ATCC BLS108 after 72 hrs by micro-broth dilution method
# Summary of the method: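 This ATCC standard quality-control strain was tested in every assay by NCCLS microdilution. Test agents were dissolved in DMSO and serially diluted in growth medium. Cultures were incubated at 35 C and read at 72 h. MIC80 was the first well with approximately 80% reduced growth relative to the drug-free well.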
# Trichophyton rubrum = test: Antifungal activity against Trichophyton rubrum after 7 days by microbroth dilution method; settings: 168 h; summary of the method: as §1
# Aspergillus fumigatus = test: Antifungal activity against Aspergillus fumigatus after 7 days by micro-broth dilution method; settings: 168 h; summary of the method: as §1
# Candida parapsilosis = test: Antifungal activity against Candida parapsilosis ATCC 0306392 after 7 days by micro-broth dilution method; settings: Lodderomyces parapsilosis, ATCC 0306392, 168 h; summary of the method: as §2
Structure (SMILES),MIC80 (Fonsecaea compacta) [µg/mL],MIC80 (Candida albicans) [µg/mL],MIC80 (Candida tropicalis) [µg/mL],MIC80 (Microsporum) [µg/mL],MIC80 (Cryptococcus neoformans) [µg/mL],MIC80 (Trichophyton rubrum) [µg/mL],MIC80 (Aspergillus fumigatus) [µg/mL],MIC80 (Candida parapsilosis) [µg/mL]
C[C@@H](c1ncncc1F)[C@](O)(Cn1cncn1)c1ccc(F)cc1F [VORICONAZOLE],0.0152,0.0152,0.25,0.0039,0.0152,0.0039,> 64,1
O=C(Nc1ccc(N2CCN(CC(O)(Cn3cncn3)c3ccc(F)cc3F)CC2)c(F)c1)c1cccc(C(F)(F)F)c1 (centres undefined),0.25,0.25,0.25,0.0625,0.25,0.0625,4,0.0152
CC(=O)N1CCN(c2ccc(OC[C@H]3CO[C@](Cn4ccnc4)(c4ccc(Cl)cc4Cl)O3)cc2)CC1 [KETOCONAZOLE],0.0625,0.0625,0.0625,0.0039,0.0625,0.0625,1,0.0625
O=[N+]([O-])c1ccc(N2CCN(CC(O)(Cn3cncn3)c3ccc(F)cc3F)CC2)c(F)c1 (centres undefined),0.0625,0.0152,0.0152,0.0152,0.0152,0.0152,1,0.0039
COc1ccc(C(=O)Nc2ccc(N3CCN(CC(O)(Cn4cncn4)c4ccc(F)cc4F)CC3)c(F)c2)cc1OC (centres undefined),0.25,0.0625,0.0039,0.25,0.25,0.25,1,0.0625
Nc1ccc(N2CCN(CC(O)(Cn3cncn3)c3ccc(F)cc3F)CC2)c(F)c1 (centres undefined),0.25,0.25,4,0.0625,0.0152,0.25,4,0.25
Cc1ccc(C(=O)Nc2ccc(N3CCN(CC(O)(Cn4cncn4)c4ccc(F)cc4F)CC3)c(F)c2)cc1C (centres undefined),0.25,0.25,0.0625,0.0152,0.25,0.0625,1,0.0152

# More lines, now with the values ahead:
MIC80 (Fonsecaea compacta) [µg/mL],MIC80 (Candida albicans) [µg/mL],MIC80 (Candida tropicalis) [µg/mL],MIC80 (Microsporum) [µg/mL],MIC80 (Cryptococcus neoformans) [µg/mL],MIC80 (Trichophyton rubrum) [µg/mL],MIC80 (Aspergillus fumigatus) [µg/mL],MIC80 (Candida parapsilosis) [µg/mL],Structure (SMILES)
1,0.0152,0.0625,0.0625,1,0.0152,1,0.0625,O=C(Nc1ccc(N2CCN(CC(O)(Cn3cncn3)c3ccc(F)cc3F)CC2)c(F)c1)c1ccccc1[N+](=O)[O-] (centres undefined)
0.0625,0.0625,0.0152,0.25,0.25,0.0625,0.25,0.0152,O=C(Nc1ccc(N2CCN(CC(O)(Cn3cncn3)c3ccc(F)cc3F)CC2)c(F)c1)c1ccc(Cl)cc1 (centres undefined)
0.25,0.25,0.0625,0.0625,0.25,0.0625,4,0.0152,O=C(Nc1ccc(N2CCN(CC(O)(Cn3cncn3)c3ccc(F)cc3F)CC2)c(F)c1)c1cccc(Cl)c1 (centres undefined)
0.25,0.0625,0.0152,0.0625,0.0625,0.0039,1,0.0152,O=C(Nc1ccc(N2CCN(CC(O)(Cn3cncn3)c3ccc(F)cc3F)CC2)c(F)c1)c1ccccc1Br (centres undefined)
0.0625,0.0625,0.0152,1,0.0625,0.0625,1,0.0152,Cc1ccc(C(=O)Nc2ccc(N3CCN(CC(O)(Cn4cncn4)c4ccc(F)cc4F)CC3)c(F)c2)cc1 (centres undefined)
0.25,0.0625,0.0625,0.25,0.25,0.0625,4,0.0625,O=C(Nc1ccc(N2CCN(CC(O)(Cn3cncn3)c3ccc(F)cc3F)CC2)c(F)c1)c1cccc(Br)c1 (centres undefined)

# Reference: ChEMBL document CHEMBL1147868, “Synthesis of novel triazole derivatives as inhibitors of cytochrome P450 14alpha-demethylase (CYP51)” (2007)
